Experimental data collected from several papers.
BRD4 BD1: Bromodomain-containing protein 4, BD1 (BRD4, Homo sapiens, UniProt O60885)
HDAC8: Histone deacetylase 8 (HDAC8, Homo sapiens, UniProt Q9BY41)
murD: UDP-N-acetylmuramoylalanine--D-glutamate ligase (murD, Escherichia coli K-12, UniProt P14900)
CDK11B: Cyclin-dependent kinase 11B (CDK11B, Homo sapiens, UniProt P21127)
KAT2B: Histone acetyltransferase KAT2B (KAT2B, Homo sapiens, UniProt Q92831)

target	assay	setting	quantity	result	Compound
BRD4 BD1	thermal stability, DSF	250 µM	ΔTm	15 °C	CN(C)CCN1CCN(c2nc(NCc3cccc(Cl)c3)c3cc(-c4ccc(=O)n(C)c4)ccc3n2)CC1
Tyrosine-protein kinase BAZ1B (BAZ1B, Homo sapiens, UniProt Q9UIG0)	thermal stability, DSF	10 µM	ΔTm	0.29 °C	C[S+]([O-])c1ccc(-c2nc(-c3ccncc3)c(-c3ccc(F)cc3)[nH]2)cc1 (centres unmarked)
HDAC8	enzyme activity, inhibitor	10 µM	inhibition	68%	O=c1c(O)c(-c2ccc(O)c(O)c2)oc2cc(O)cc(O)c12
Bromodomain-containing protein 4, BD2 (BRD4, Homo sapiens, UniProt O60885)	thermal stability, DSF	10 µM	ΔTm	3.11 °C	Cc1cnc(Nc2ccc(OCCN3CCCC3)cc2)nc1Nc1cccc(S(=O)(=O)NC(C)(C)C)c1
HDAC8	enzyme activity, inhibitor	10 µM	inhibition	66.3%	O=c1c(O)c(-c2ccc(O)cc2)oc2cc(O)cc(O)c12
cGMP-dependent protein kinase 1 (PRKG1, Homo sapiens, UniProt Q13976)	enzyme activity, inhibitor	10 µM	remaining activity	-6%	CCCOc1ccc(OC)c(F)c1C(=O)c1ccc(C(=O)N[C@@H]2CNC[C@H]2NC(=O)c2ccc3[nH]ncc3c2)cc1
BRD4 BD1	thermal stability, DSF	10 µM	ΔTm	0.55 °C	Oc1ccc(-c2nc(-c3ccncc3)c(-c3ccc(F)cc3)[nH]2)cc1
murD	enzyme activity, inhibitor, absorbance	100 µM	remaining activity	74%	N#Cc1ccc(COc2ccccc2C=NNS(=O)(=O)c2cccc([N+](=O)[O-])c2)cc1
CDK11B	cell-free assay	20 µM	remaining signal	0.4%	Nc1ncnc2occ(-c3ccc(NC(=O)Nc4cc(C(F)(F)F)ccc4F)cc3)c12
murD	enzyme activity, inhibitor, absorbance	100 µM	remaining activity	49%	O=C(Cc1ccc2c(c1)OCO2)Oc1ccccc1C=NNS(=O)(=O)c1ccc2ccccc2c1
CDK11B	enzyme activity	23.5 nM	remaining activity	79%	Cc1ccc(C(=O)Nc2ccc(CN3CCN(C)CC3)c(C(F)(F)F)c2)cc1C#Cc1cnc2cccnn12
murD	enzyme activity, inhibitor, absorbance	50 µM	remaining activity	81%	O=C(Nc1ccc(C=NNS(=O)(=O)c2ccc3ccccc3c2)cc1)c1ccc([N+](=O)[O-])cc1
BRD4 BD1	thermal stability, DSF	50 µM	ΔTm	-0.52 °C	CC(C)[C@@H]1NC(=O)[C@@H]2CCCN2C(=O)[C@H](Cc2ccccc2)NC(=O)CSC[C@@H](C(=O)N[C@@H](Cc2ccc(O)cc2)C(N)=O)NC(=O)[C@H](Cc2c[nH]c3ccccc23)NC(=O)[C@H](CCCCN)NC(=O)[C@H](Cc2ccccc2)N(C)C(=O)[C@H](Cc2ccccc2)NC1=O
murD	enzyme activity, inhibitor, absorbance	50 µM	remaining activity	71%	O=[N+]([O-])c1ccccc1S(=O)(=O)Oc1ccccc1C=NNS(=O)(=O)c1ccc2ccccc2c1
KAT2B	thermal stability, DSF	10 µM	ΔTm	0.5 °C	Cc1cc2c(cc1N1C(=O)c3cccc4c(Cl)ccc(c34)C1=O)n(C)c(=O)n2C
murD	enzyme activity, inhibitor, absorbance	50 µM	remaining activity	70%	O=[N+]([O-])c1cccc(S(=O)(=O)Oc2ccccc2C=NNS(=O)(=O)c2ccc3ccccc3c2)c1
KAT2B	binding, competition with immobilised ligand	1 µM	remaining binding	80%	NS(=O)(=O)c1ccc(Nc2nc(-c3ccc(F)cc3)c3ccccc3n2)cc1
